# Measured values: PMC10150721 (Journal of Medicinal Chemistry, 2023)
# Experiments:
# class-IIa HDAC = assay type: cell-based; details: HT-29 cells
# Summary of the method: (§1)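 HT-29 cells were grown in DMEM with 10% FBS at 37 °C and 5% CO2, then trypsinised and washed into RPMI without phenol red containing 0.1% FBS. They were seeded at 200 000 cells/well overnight. Substrate was 100 μM Boc-Lys-TFA for class-IIa or 200 μM Boc-Lys-Ac for class-I/IIb, incubated 3 h at 37 °C. Trypsin developer with tween 80 then lysed the cells over 1 h; fluorescence read at ex 360/em 460 nm.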
# class-I/IIb HDAC = assay type: cell-based; details: HT-29 cells
# Summary of the method: as §1
# [1] = screened at 1.0 and 10.0 µM side-by-side with SAHA and NT160
smiles,measurement,setting,value
"O=C(O)c1ccc(-c2noc(C(F)(F)F)n2)cc1 [compound 1, 4-(5-(trifluoromethyl)-1,2,4-oxadiazol-3-yl)benzoic acid]",Inhibition of class-IIa HDAC activity,class-IIa HDAC; [1],~10%
same,IC50,"class-IIa HDAC; read-out: IC50, class-IIa HDAC",> 10 µM
same,"Inhibition of class-I, class-IIb HDAC activities",class-I/IIb HDAC; [1],~10%
same,IC50,"class-I/IIb HDAC; read-out: IC50, class-I/IIb HDAC",> 10 µM
